The values that follow come from paper PMC10903085 (Neurotherapeutics, 2023).

“Also recorded” adds a separate entry of the source.

A short description of data set [1]: Metabolic stability in mouse liver microsomes. The data set is classed as in vitro ADME. (Liver microsomes are vesicles of endoplasmic reticulum, rich in cytochrome P450 enzymes.)
The next data set deals with primary rat neurons. The data set can be described thus: Modified MTT assay of Aβ toxicity in primary neurons. Type of data set: cell-based. The note with it: compound 0.3, 3 or 15 μM, 90-min pretreatment, 2.5 μM Aβ, 24 h.
The nature of data set [2]: Oral administration, brain and plasma concentrations. The data set is classed as in vivo, mouse. The note with it: male CD1 mice, PO 5 mg/kg, 1 h, 2 h, 4 h post-treatment. An outline of the steps: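 Male CD1 mice received test compound orally at 5 mg/kg, formulated at 1 mg/mL in 10 % NMP, 60 % PEG400 and 30 % saline. Brain and plasma levels were measured by HPLC-MS at 1, 2 and 4 h after dosing, and the brain/plasma ratio was taken from these.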

A further data set concerns Tau-Fyn interaction. The data set can be described thus: Endogenous Tau-Fyn PLA in primary neurons. The data set is classed as cell-based, rat. The note with it: 24 h. An outline of the steps: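 Rat hippocampal neurons (E19 Sprague-Dawley embryos) grown on coated coverslips to DIV20, treated with test compound or vehicle, and fixed in PFA 24 h later. Cells were permeabilised in 0.25 % Triton X-100 and blocked in 5 % NGS. Tau (1:1000) and Fyn (1:250) antibodies were applied overnight at 4 °C, then Duolink PLA was run. Thresholded puncta were counted from 5–7 images per coverslip and normalised to vehicle slides; analysis was blinded.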

The subject of another data set is Tau. In words: Western blot of Tau levels in primary neurons. The data set is classed as cell-based, rat. The note with it: 15 μM, 24 h. An outline of the steps:
(§1)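 Rat primary neurons at DIV13 were treated with 15 μM test compound or vehicle for 24 h. They were lysed in Tris/NaCl/EDTA buffer containing SDS, Triton and deoxycholate. 5 μg protein (Bradford) was run on 4–12 % bis-tris/MOPS gels and blotted to PVDF. Blots were probed overnight at 4 °C for Fyn (1:1000), then GAPDH (1:5000), stripped and reprobed for Tau (1:10,000). Infrared detection was used, with densitometry.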

The test system of data set [3] is Fyn. In words: Western blot of Fyn levels in primary neurons. Type of data set: cell-based, rat. The note with it: 15 μM, 24 h. An outline of the steps:
as §1

The subject of the next data set is 97 kinases. In words: Eurofins DiscoverX ScanEDGE kinase panel. Type of data set: binding. The note with it: 3 μM; activity defined as <35 % of control.
Data set [4] concerns the target Fyn (Homo sapiens, UniProt P06241). In words: Custom kinase panel for Fyn. Type of data set: binding. The note with it: 3 μM; activity defined as <35 % of control.
In a further data set the target is FynSH3 (Homo sapiens, UniProt P06241). In words: Isothermal titration calorimetry with FynSH3. The data set is classed as binding. The note with it: 25 °C. An outline of the steps:
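Purified human FynSH3 from E. coli was dialysed at 4 °C into 20 mM Tris, 150 mM NaCl, pH 8.0, quantified by A280 and brought to 5 % DMSO. The cell held ~120 μM FynSH3 and the syringe 1 mM test compound. Sixteen 2.5 μL injections were made at 25 °C. Titrant-into-buffer heat was used as background, and data were fitted to a one-set-of-sites model.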
(In general: Isothermal titration calorimetry measures the heat released or taken up as one component is titrated into another.)

The target in a further data set is Tau-PxxP5/6 (Homo sapiens, UniProt P10636). In words: Isothermal titration calorimetry with Tau-PxxP5/6 peptide. The note with it: 25 °C. The data set is classed as binding. An outline of the steps:
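Calorimetric titration at 25 °C in 5 % DMSO. About 120 μM Tau-PxxP5/6 peptide sat in the cell and 1 mM test compound in the syringe. Sixteen 2.5 μL injections were made. Mixing heat from titrant into buffer alone was used as background, and the normalised heat was fitted to a one-set-of-sites model.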

Data set [5] has as its target T1, Tau-FynSH3 interaction (Homo sapiens, UniProt P10636). In words: Tau-Flag PLA, Tau-FynSH3 in HEK-293 cells. Type of data set: cell-based. The note with it: HEK293, read-out: Inhibition of Tau-FynSH3 interaction (PLA). An outline of the steps:
(§2)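 HEK-293 cells on PDL/laminin coverslips in DMEM with 10 % FBS were co-transfected (Fugene) with 125 ng human 4R2N Tau-mKate2 and 500 ng GST-SH3-Flag plasmid for the relevant SH3 domain. After 24 h, test compound was added at 15 μM final, and cells were fixed 24 h later. PLA used Tau (1:1000) and Flag (1:1000) antibodies, with puncta quantified by thresholding.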

The next data set has as its target Tau-LckSH3 interaction (Homo sapiens, UniProt P10636). The data set can be described thus: Tau-Flag PLA, Tau-LckSH3 in HEK-293 cells. The data set is classed as cell-based. The note with it: 15 μM. An outline of the steps: as §2
The next data set concerns the target Tau-BIN1SH3 interaction (Homo sapiens, UniProt P10636). In words: Tau-Flag PLA, Tau-BIN1SH3 in HEK-293 cells. The data set is classed as cell-based. The note with it: 15 μM. An outline of the steps: as §2
Another data set concerns the target Tau-SrcSH3 interaction (Homo sapiens, UniProt P10636). The data set can be described thus: Tau-Flag PLA, Tau-SrcSH3 in HEK-293 cells. Type of data set: cell-based. The note with it: 15 μM. An outline of the steps: as §2
The test system of the next data set is Tau-tubulin interaction. In words: Tau-tubulin PLA in untransfected HEK-293 cells. The data set is classed as cell-based, human. The note with it: 15 μM, 24 h. An outline of the steps:
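Untransfected HEK-293 cells were grown 48 h, then exposed to 15 μM test compound for 24 h and fixed. PLA for endogenous Tau–α-tubulin proximity used Tau (1:1000) and α-tubulin (1:2000) primary antibodies, with the permeabilisation, blocking, probe, ligation and amplification steps of the neuronal PLA.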

The next data set concerns primary neurons. In words: Multi-electrode array, Aβ-induced network hyperexcitability. The note with it: 1 h pretreatment, 500 nM Aβ oligomers, 4 h. Type of data set: cell-based, rat.
Data set [6] addresses T1, Tau-FynSH3 interaction. The data set can be described thus: Tau-FynSH3 AlphaScreen. Type of data set: binding. The note with it: left-hand phenyl ring removed. Background: In Alpha technology, singlet oxygen from a donor bead excites a nearby acceptor bead.
For data set [7] the following is noted: Phase IIa clinical trial, tolerable dose; cited from earlier work.
A further data set has as its system Sam68(PxxP)-FynSH3. The note with it: cited from earlier work.
Another data set deals with SFK. The note with it: cited from earlier work.

T1 sequence (P10636 1-441 isoform P10636-8): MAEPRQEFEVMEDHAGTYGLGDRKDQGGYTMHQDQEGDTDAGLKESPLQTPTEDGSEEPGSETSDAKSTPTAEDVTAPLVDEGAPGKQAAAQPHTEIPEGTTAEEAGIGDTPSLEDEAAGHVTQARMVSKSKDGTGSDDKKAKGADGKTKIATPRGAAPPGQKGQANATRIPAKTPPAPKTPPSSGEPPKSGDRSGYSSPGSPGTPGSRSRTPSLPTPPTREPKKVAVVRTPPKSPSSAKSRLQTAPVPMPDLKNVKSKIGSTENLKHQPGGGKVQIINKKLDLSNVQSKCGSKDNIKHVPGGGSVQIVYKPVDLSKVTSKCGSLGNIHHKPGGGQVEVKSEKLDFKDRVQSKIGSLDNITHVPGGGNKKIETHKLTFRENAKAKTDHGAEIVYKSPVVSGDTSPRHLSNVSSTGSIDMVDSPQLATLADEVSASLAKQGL
Chain of Fyn (Homo sapiens, UniProt P06241) (P06241 whole entry): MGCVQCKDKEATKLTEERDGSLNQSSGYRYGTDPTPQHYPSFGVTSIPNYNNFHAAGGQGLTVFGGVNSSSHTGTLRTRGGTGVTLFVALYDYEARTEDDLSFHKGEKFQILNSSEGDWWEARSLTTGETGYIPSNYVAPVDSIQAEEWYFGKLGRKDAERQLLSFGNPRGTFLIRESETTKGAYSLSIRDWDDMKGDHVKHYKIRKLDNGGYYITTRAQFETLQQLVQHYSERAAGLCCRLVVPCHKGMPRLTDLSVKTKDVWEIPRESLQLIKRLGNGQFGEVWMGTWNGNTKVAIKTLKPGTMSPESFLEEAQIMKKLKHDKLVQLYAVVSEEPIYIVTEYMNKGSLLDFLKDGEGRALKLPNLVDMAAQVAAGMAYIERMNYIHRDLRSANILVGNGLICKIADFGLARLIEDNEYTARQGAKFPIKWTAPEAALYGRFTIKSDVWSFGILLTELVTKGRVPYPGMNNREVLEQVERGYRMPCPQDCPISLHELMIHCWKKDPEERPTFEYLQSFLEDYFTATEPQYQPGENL
Chain of Tau-BIN1SH3 interaction (P10636 1-441 isoform P10636-8): as the sequence (P10636 1-441 isoform P10636-8) above
Chain of Tau-LckSH3 interaction (P10636 1-441 isoform P10636-8): as above
Chain of Tau-SrcSH3 interaction (P10636 1-441 isoform P10636-8): as above
Chain of FynSH3 (P06241 82-143 limits assumed): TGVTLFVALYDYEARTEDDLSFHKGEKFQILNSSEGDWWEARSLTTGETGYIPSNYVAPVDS

For `O=C(CN1C(=O)CSc2cc(F)ccc21)Nc1nnc(-c2ccccn2)[nH]1` [SRI-39210, 2-(7-fluoro-3-oxo-2,3-dihydro-4H-benzo[b][1,4]thiazin-4-yl)-N-(5-(pyridin-2-yl)-4H-1,2,4-triazol-3-yl)acetamide], the half-life (as a rule, the time in which the quantity being followed falls by half) in data set [1] was found to be 2.43 h. In addition, in the data set with primary rat neurons, the “Amelioration of Aβ toxicity in modified MTT assay” value (shortened to “Amelioration of Aβ toxicity”) is “inhibited Aβ toxicity”. Besides, in data set [2], the “Detection in plasma and brain after oral administration” value (shortened to “Detection in plasma and brain”) was “able to detect SRI-39210 in plasma, it did not cross the BBB and was not present in brain”.

`O=C(CN1C(=O)CSc2cc(Cl)ccc21)Nc1nnc(-c2ccccn2)[nH]1` [SRI-39211, 2-(7-chloro-3-oxo-2,3-dihydro-4H-benzo[b][1,4]thiazin-4-yl)-N-(5-(pyridin-2-yl)-4H-1,2,4-triazol-3-yl)acetamide]: the “Amelioration of Aβ toxicity” value with primary rat neurons is on record as “inhibited Aβ toxicity”.

As to `Cc1ccc2c(c1)SCC(=O)N2CC(=O)Nc1nnc(-c2ccccn2)[nH]1` [SRI-39488, 2-(7-methyl-3-oxo-2,3-dihydro-4H-benzo[b][1,4]thiazin-4-yl)-N-(5-(pyridin-2-yl)-4H-1,2,4-triazol-3-yl)acetamide], the “Amelioration of Aβ toxicity” value in the data set on primary rat neurons was “inhibited Aβ toxicity”.

As to `O=C(CN1CCSc2ccccc21)Nc1nnc(-c2ccccn2)[nH]1` [SRI-39669, 2-(2,3-dihydro-4H-benzo[b][1,4]thiazin-4-yl)-N-(5-(pyridin-2-yl)-4H-1,2,4-triazol-3-yl)acetamide], the “Detection in plasma and brain” value in data set [2] was “detected in both plasma and brain”.

With `O=C(CN1CCCc2ccccc21)Nc1nnc(-c2ccccn2)[nH]1` [SRI-42654, 2-(3,4-Dihydroquinolin-1(2H)-yl)-N-(5-(pyridin-2-yl)-4H-1,2,4-triazol-3-yl)acetamide], the “Amelioration of Aβ toxicity” value in the data set on primary rat neurons is “inhibited Aβ toxicity”.

In the case of `O=C(CN1CCOc2ccccc21)Nc1nnc(-c2ccccn2)[nH]1` [SRI-42667, 2-(2,3-Dihydro-4H-benzo[b][1,4]oxazin-4-yl)-N-(5-(pyridin-2-yl)-4H-1,2,4-triazol-3-yl)acetamide], the “Amelioration of Aβ toxicity” value with primary rat neurons was “ameliorates Aβ toxicity; also recorded: inhibited Aβ toxicity”. In data set [2], the “Detection in plasma and brain” value is “observed in both plasma and brain”. The “Reduction of endogenous Tau-Fyn PLA” value in the data set on Tau-Fyn interaction (3 μM) and in the data set with Tau-Fyn interaction (15 μM) was “reduces endogenous Tau-Fyn PLA” in each case. For the same molecule, in the data set with Tau, the Tau levels entry is listed as “does not reduce”. The Fyn levels result in the data set with Fyn [3] is reported as “does not reduce”. Also, the “Inhibition of any of the 97 kinases” value in the data set on 97 kinases is recorded as “did not inhibit”. Besides, the “Inhibition of Fyn kinase” value at Fyn [4] was “did not inhibit”. Further, the “Binding to FynSH3 by ITC” value on FynSH3 is recorded as “did not bind FynSH3”. For the same molecule, the “Interaction with Tau-PxxP5/6 peptide by ITC” value at Tau-PxxP5/6 was “no interaction”. Further, the inhibition (usually the change of the read-out against control, counted positive when it falls) at 15 µM on Tau-FynSH3 interaction [5] is 37%. Besides, the “Inhibition of Tau-LckSH3 interaction (PLA)” value on Tau-LckSH3 interaction is listed as “strongly inhibited”. Further, at Tau-BIN1SH3 interaction, the “Inhibition of Tau-BIN1 SH3 interaction (PLA)” value is listed as “moderately inhibited”. The “Inhibition of Tau-SrcSH3 interaction (PLA)” value at Tau-SrcSH3 interaction is “did not significantly inhibit”. For the same molecule, the “Inhibition of Tau-tubulin interaction (PLA)” value in the data set on Tau-tubulin interaction is given as “does not inhibit Tau-tubulin interaction”. The “Prevention of Aβ-induced network hyperexcitability (MEA)” value in the data set on primary neurons (3 μM) and with primary neurons (15 μM) was “prevented Aβ-induced network hyperexcitability” in each case.

For the molecule `O=C(CN1CCCCC1)Nc1nnc(-c2ccccn2)[nH]1` [SRI-43142, 2-(piperidin-1-yl)-N-(5-(pyridin-2-yl)-4H-1,2,4-triazol-3-yl)acetamide], the “Reduction of AlphaScreen activity relative to SRI-39669” value on Tau-FynSH3 interaction [6] is on record as 8–10 fold.

For `O=C(CN1CCOCC1)Nc1nnc(-c2ccccn2)[nH]1` [SRI-43143, 2-Morpholino-N-(5-(pyridin-2-yl)-4H-1,2,4-triazol-3-yl)acetamide], the “Reduction of AlphaScreen activity relative to SRI-39669” value at Tau-FynSH3 interaction [6] is 8–10 fold.

As to `CN1CCN(CCOc2cc(OC3CCOCC3)c3c(Nc4c(Cl)ccc5c4OCO5)ncnc3c2)CC1` [saracatinib], the “Clinical benefit in AD” value in [7] is on record as “no clinical benefit”.

On to UCS15A, for which, in the data set with Sam68(PxxP)-FynSH3, the “Inhibition of Sam68(PxxP)-FynSH3 interaction” value was “inhibited”. In the data set with SFK, the “Inhibition of SFK kinase activity” value is “does not inhibit SFK kinase activity”.
